One assay concerns the target WDR5-MYC (Homo sapiens, UniProt P61964). As to the kind of experiment: Disruption of WDR5/5-FAM-labelled MYC (261 to 267 residues)(unknown origin) interaction incubated for 120 mins by FP assay. In kind it is protein assay. The method, boiled down: (§1)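 FP competition with reporter probe from MYC MbIIIb residues E261–V267 bound to WDR5, compound concentration varied, DMSO as negative control. Ki obtained by fitting FP signal change to a hyperbolic function. Unlabelled MYC peptide run as assay quality control.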

Assay [1] addresses T1, WDR5-MYC (Homo sapiens) (UniProt P61964+P01106). As to the kind of experiment: Disruption of WDR5/5-FAM-labelled MYC (261 to 267 residues)(unknown origin) interaction by FP assay. It counts as protein assay. The note with it: time 0.5-6 hrs. The method, boiled down: as §1
Assay [2] deals with T1, WDR5-MYC (Homo sapiens). As to the kind of experiment: Disruption of WDR5/5-FAM-labelled MYC (261 to 267 residues)(unknown origin) interaction assessed as fold increase in activity incubated for 0.5 to 6 hrs by FP assay relative to control. In kind it is protein assay. The note with it: time 0.5-6 hrs. The method, boiled down: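 Fluorescence polarization with WDR5 and a reporter peptide probe from MYC MbIIIb residues E261–V267. Compounds and WDR5 were incubated for 30 to 360 min before reading. FP signal was recorded over varying compound concentrations and fitted to a hyperbolic function to give Ki. DMSO served as negative control, and free MYC peptide was the quality control.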

For assay [3], the target named is T1, WDR5-MYC (Homo sapiens). Nature of the assay: Disruption of WDR5/5-FAM-labelled MYC (261 to 267 residues)(unknown origin) interaction incubated for 0.5 hrs by FP assay relative to control. It counts as protein assay. The method, boiled down: (§2)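 Time-course FP competition between WDR5 and MYC-derived probe (E261–V267). Compound titrated and read after incubation times from 30 to 360 min. Maximal inhibition (%) and potency taken at each time point from the inhibition curves.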

The target in assay [4] is T1, WDR5-MYC (Homo sapiens). As to the kind of experiment: Disruption of WDR5/5-FAM-labelled MYC (261 to 267 residues)(unknown origin) interaction incubated for 6 hrs by FP assay relative to control. In kind it is protein assay. In short, it runs like this:
as §2

For assay [5], the target named is WD repeat-containing protein 5 (Homo sapiens) (UniProt P61964). As to the kind of experiment: Binding affinity to WDR5 (unknown origin) assessed as decrease in melting temperature by DSF assay relative to control. The method, boiled down: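 DSF with WDR5 protein, with DMSO as the reference group. The inflection-point temperature (Ti) of WDR5 was monitored after compound treatment, and the change is reported as ΔTi relative to DMSO.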
A general note: DSF heats the sample and reads unfolding from a dye or from intrinsic fluorescence.

In assay [6] the target is T1, WDR5-MYC (Homo sapiens). As to the kind of experiment: Disruption of WDR5/5-FAM-labelled MYC (261 to 267 residues)(unknown origin) interaction at 50 uM incubated for 120 mins by FP assay relative to control. It counts as protein assay. The method, boiled down: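 Single-point FP screen at 50 μM compound, signal read against DMSO control. Inhibition rate given as mean of n = 2.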

Assay [7] addresses WD repeat-containing protein 5 (Homo sapiens) (UniProt P61964). As to the kind of experiment: Binding affinity to WDR5 (unknown origin) assessed as increase in melting temperature by DSF assay relative to control. The method, boiled down:
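Differential scanning fluorimetry on WDR5 protein, compounds against DMSO. Inflection-point temperature (Ti) monitored, shift given as ΔTi relative to DMSO group.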

Assay [8] addresses T1, WDR5-MYC (Homo sapiens). Nature of the assay: Disruption of His-tagged recombinant WDR5 (unknown origin)/HEK293T cell lysate-derived C-MYC (unknown origin) protein-protein interaction assessed as dissociation of protein complex incubated for 120 mins by Co-IP assay.
The subject of the next assay is SUD4. Nature of the assay: Antiproliferative activity against human SU-DHL-4 cells incubated for 72 hrs by SRB assay. In kind it is functional, cell-based. The note with it: SU-DHL-4, 72 h.
The subject of a further assay is Raji. Nature of the assay: Antiproliferative activity against human Raji cells incubated for 72 hrs by SRB assay. It counts as functional, cell-based. (The SRB assay estimates cell density from bound dye.)
In a further assay the test system is Ramos. As to the kind of experiment: Antiproliferative activity against human Ramos cells incubated for 72 hrs by SRB assay. It counts as functional, cell-based.
The test system of another assay is HL-60. Nature of the assay: Antiproliferative activity against human HL-60 cells incubated for 72 hrs by SRB assay. The note with it: HL-60, 72 h. In kind it is functional, cell-based.
In a further assay the test system is NCI-H1299. Nature of the assay: Antiproliferative activity against human NCI-H1299 cells incubated for 72 hrs by SRB assay. It counts as functional, cell-based. The note with it: NCI-H1299, 72 h.

The structures appear in SMILES notation.

The text below walks through data of ChEMBL document CHEMBL5584277, “Identification of 5-Thiocyanatothiazol-2-amines Disrupting WDR5-MYC Protein-Protein Interactions” (ACS Med Chem Lett, 2024).

With `N#CSc1sc(N)nc1-c1ccc(Cl)cc1`, the Ki (usually the dissociation constant of the complex between target and ligand, obtained from inhibition or displacement) on WDR5-MYC is 1.3 µM. Also, the Activity entry is “Dose-Dependent Effect” at WDR5-MYC (Homo sapiens) [1], 33.2% on WDR5-MYC (Homo sapiens) [3] and 51.2% at WDR5-MYC (Homo sapiens) [4]. Besides, at WDR5-MYC (Homo sapiens) [2], the fold change (FC) was 1.5. For the same molecule, the shift in melting temperature (ΔTm) (commonly the shift of the melting midpoint relative to a reference) in assay [5] was -2.7 °C.

For the molecule `C[S+]([O-])c1sc(N)nc1-c1ccc(Cl)cc1` (stereo unspecified), the inhibition (in general, the relative decrease from the control value, in per cent) against WDR5-MYC (Homo sapiens) [6] was 0.4%.

Take `N#CSc1sc(N)nc1-c1ccc(Br)cc1`: the Ki at WDR5-MYC came out at 0.9 µM.

Regarding `Nc1nc(-c2ccc(Cl)cc2)c(Br)s1`, the inhibition against WDR5-MYC (Homo sapiens) [6] is -5%.

As to `N#CSc1sc(NC(=O)c2ccc(Cl)cc2)nc1-c1ccc(Cl)cc1`, on WDR5-MYC, the Ki was greater than 50 µM.

For the molecule `Nc1nc(-c2ccc(Cl)cc2)cs1`, at WDR5-MYC (Homo sapiens) [6], the inhibition is 0.9%.

Consider `N#CSc1sc(N)nc1-c1ccccc1Br`, for which the Ki at WDR5-MYC was 3 µM.

Consider `N#CSc1sc(N)nc1-c1ccc(F)cc1`, for which, at WDR5-MYC, the Ki was found to be 3.2 µM.

Turning to `N#CSc1sc(N)nc1-c1cccc(Br)c1`, on WDR5-MYC, the Ki was found to be 2.6 µM.

For the molecule `CNc1nc(-c2ccc(Cl)cc2)c(SC#N)s1`, at WDR5-MYC, the affinity, expressed as Ki, was 1.2 µM.

Turning to `COc1ccc(-c2nc(N)sc2SC#N)cc1`, at WDR5-MYC, affinity was put at a Ki of 2.9 µM.

With `N#CSc1cnc(N)s1`, the Ki at WDR5-MYC came out at 6.1 µM.

`COC(=O)c1ccc(-c2nc(N)sc2SC#N)cc1` showed an inhibitory constant (Ki) at WDR5-MYC of 1.7 µM.

Take `COc1ccc(Br)cc1S(=O)(=O)Nc1cc(Cl)ccc1O`: on WDR5-MYC, the Ki amounted to 16.3 µM. Further, in [7], the thermal shift (ΔTm) worked out at 1.4 °C.

Molecule `N#CSc1sc(N)nc1-c1cccc([N+](=O)[O-])c1` came in with an inhibition constant (Ki) on WDR5-MYC of 4.1 µM.

In the case of `N#CSc1sc(Nc2ccccn2)nc1-c1ccc(Cl)cc1`, the Ki on WDR5-MYC is greater than 50 µM.

With `Cc1ccc(-c2nc(N)sc2SC#N)cc1`, the Ki on WDR5-MYC was found to be 3 µM.

As for `N#CSc1sc(N)nc1-c1ccc(C(F)(F)F)cc1`, on WDR5-MYC, affinity was put at a Ki of 1.5 µM.

`CC(C)C(=O)Nc1nc(-c2ccc(Cl)cc2)c(SC#N)s1` registered a Ki on WDR5-MYC of 1.6 µM.

In turn, `N#CSc1sc(N)nc1-c1ccccc1Cl` gave an inhibitory constant (Ki) on WDR5-MYC of 2.6 µM.

`CNC(=O)c1ccc(-c2nc(N)sc2SC#N)cc1` showed a Ki at WDR5-MYC of 1 µM. For the same molecule, the Activity entry on WDR5-MYC (Homo sapiens) [8] is “Dose-Dependent Effect”. In addition, the IC50 (as a rule, the point on the concentration scale where inhibition reaches its midpoint) with SUD4 was determined as 2.2 µM; in the assay with Raji, 1.52 µM; in the assay on Ramos it was 1.51 µM; in the assay on HL-60 it was 5.32 µM; with NCI-H1299, 7.4 µM. Also, the ΔTm in assay [5] was -5.8 °C.

On to `N#Cc1sc(N)nc1-c1ccc(Cl)cc1`, for which, on WDR5-MYC (Homo sapiens) [6], the inhibition is 1.1%.

In the case of `CCOc1ccc(-c2nc(N)sc2SC#N)cc1Br`, the affinity on WDR5-MYC corresponds to a Ki of 6.3 µM.

For the molecule `Cc1ccc(S(=O)(=O)Nc2nc(-c3ccc(Cl)cc3)c(SC#N)s2)cc1`, the affinity on WDR5-MYC corresponds to a Ki of 54.5 µM.

Consider `CS(=O)(=O)c1sc(N)nc1-c1ccc(Cl)cc1`, for which the inhibition against WDR5-MYC (Homo sapiens) [6] was -10%.

Regarding `N#CSc1sc(N)nc1-c1ccc(O)cc1`, the Ki at WDR5-MYC was 2.4 µM. On WDR5-MYC (Homo sapiens) [8], the Activity result is “Dose-Dependent Effect”. Moreover, the IC50 in the assay on SUD4 is 1.43 µM; with Raji, 0.71 µM; with Ramos, 1.06 µM; in the assay on HL-60, 3.03 µM; in the assay on NCI-H1299 it was 3.7 µM. The ΔTm in [5] is -2.7 °C.
